Measured values taken from ChEMBL document CHEMBL1221214, “Cytosporone B is an agonist for nuclear orphan receptor Nur77” (Nat Chem Biol, 2008).
Calls of active or inactive are those of the source. No cut-off for these calls is given here.

Legend:
[1] = target: T1, Nuclear receptor subfamily 4immunitygroup A member 1 (Homo sapiens, UniProt P22736); experiment: Binding affinity to Nur77 receptor expressed in human BGC823 cells; assay type: cell-based, BGC-823
[2] = target: T1, Nuclear receptor subfamily 4immunitygroup A member 1; experiment: Agonist activity at nuclear orphan receptor Nur77 in human BGC823 cells bearing beta-galactosidase expression vector assessed as transcriptional activation of NurRE reporter gene after 12 hrs by luciferase assay; assay type: functional, cell-based; conditions: BGC-823
[3] = target: T1, Nuclear receptor subfamily 4immunitygroup A member 1; experiment: Agonist activity at nuclear orphan receptor Nur77 in human BGC823 cells bearing beta-galactosidase expression vector assessed as transcriptional activation of estrogen receptor reporter gene after 12 hrs by luciferase assay; assay type: functional, cell-based; conditions: BGC-823
[4] = target: T1, Nuclear receptor subfamily 4immunitygroup A member 1; experiment: Agonist activity at nuclear orphan receptor Nur77 in human BGC823 cells bearing beta-galactosidase expression vector assessed as transcriptional activation of thyroid receptor reporter gene after 12 hrs by luciferase assay; assay type: functional, cell-based; conditions: BGC-823
[5] = target: T1, Nuclear receptor subfamily 4immunitygroup A member 1; experiment: Binding affinity to nuclear orphan receptor Nur77-DNA binding domain at 5 uM by fluorescence quenching analysis
[6] = target: T1, Nuclear receptor subfamily 4immunitygroup A member 1; experiment: Binding affinity to nuclear orphan receptor Nur77 assessed as conformational change in receptor by CD spectroscopic
[7] = target: T1, Nuclear receptor subfamily 4immunitygroup A member 1; experiment: Binding affinity to nuclear orphan receptor Nur77 by sedimentation equilibrium assay
[8] = target: T1, Nuclear receptor subfamily 4immunitygroup A member 1; experiment: Agonist activity at nuclear orphan receptor Nur77 expressed in human BGC823 cells co-transfected with fused GAL4-DBD assessed as transactivation after 12 hrs by luciferase reporter gene assay; assay type: functional, cell-based; conditions: BGC-823
[9] = target: Nuclear receptor subfamily 4 group A member 2 (Homo sapiens) (UniProt P43354); experiment: Agonist activity at nuclear orphan receptor Nurr1 expressed in human BGC823 cells co-transfected with fused GAL4-Nurr1(LBD) assessed as transactivation after 12 hrs by transactivation assay; assay type: functional, cell-based; conditions: BGC-823
Sequence of Nuclear receptor subfamily 4 group A member 2 (Homo sapiens) (P43354 whole entry, the tested form may be a part): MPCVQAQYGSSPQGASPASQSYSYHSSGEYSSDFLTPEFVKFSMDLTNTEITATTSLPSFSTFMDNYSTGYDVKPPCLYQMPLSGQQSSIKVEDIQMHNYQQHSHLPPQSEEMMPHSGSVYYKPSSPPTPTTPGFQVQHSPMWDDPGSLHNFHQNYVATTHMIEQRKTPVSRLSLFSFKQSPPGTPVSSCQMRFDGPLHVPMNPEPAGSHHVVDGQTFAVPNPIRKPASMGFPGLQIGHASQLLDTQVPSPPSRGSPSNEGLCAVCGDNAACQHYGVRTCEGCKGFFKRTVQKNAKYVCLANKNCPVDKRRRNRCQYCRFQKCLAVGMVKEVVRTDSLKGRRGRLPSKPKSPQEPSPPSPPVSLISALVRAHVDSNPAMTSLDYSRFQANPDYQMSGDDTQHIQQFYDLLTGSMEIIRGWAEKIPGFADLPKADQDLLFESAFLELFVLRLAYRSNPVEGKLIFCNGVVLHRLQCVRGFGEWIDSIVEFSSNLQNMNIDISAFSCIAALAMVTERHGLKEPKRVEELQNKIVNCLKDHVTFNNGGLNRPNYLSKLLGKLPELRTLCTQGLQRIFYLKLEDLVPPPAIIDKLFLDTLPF

[10] = target: Nuclear receptor subfamily 4 group A member 3 (Homo sapiens) (UniProt Q92570); experiment: Agonist activity at nuclear orphan receptor NOR1 expressed in human BGC823 cells co-transfected with fused GAL4-NOR1(LBD) assessed as transactivation after 12 hrs by transactivation assay; assay type: functional, cell-based; conditions: BGC-823
Sequence of Nuclear receptor subfamily 4 group A member 3 (Homo sapiens) (Q92570 whole entry, the tested form may be a part): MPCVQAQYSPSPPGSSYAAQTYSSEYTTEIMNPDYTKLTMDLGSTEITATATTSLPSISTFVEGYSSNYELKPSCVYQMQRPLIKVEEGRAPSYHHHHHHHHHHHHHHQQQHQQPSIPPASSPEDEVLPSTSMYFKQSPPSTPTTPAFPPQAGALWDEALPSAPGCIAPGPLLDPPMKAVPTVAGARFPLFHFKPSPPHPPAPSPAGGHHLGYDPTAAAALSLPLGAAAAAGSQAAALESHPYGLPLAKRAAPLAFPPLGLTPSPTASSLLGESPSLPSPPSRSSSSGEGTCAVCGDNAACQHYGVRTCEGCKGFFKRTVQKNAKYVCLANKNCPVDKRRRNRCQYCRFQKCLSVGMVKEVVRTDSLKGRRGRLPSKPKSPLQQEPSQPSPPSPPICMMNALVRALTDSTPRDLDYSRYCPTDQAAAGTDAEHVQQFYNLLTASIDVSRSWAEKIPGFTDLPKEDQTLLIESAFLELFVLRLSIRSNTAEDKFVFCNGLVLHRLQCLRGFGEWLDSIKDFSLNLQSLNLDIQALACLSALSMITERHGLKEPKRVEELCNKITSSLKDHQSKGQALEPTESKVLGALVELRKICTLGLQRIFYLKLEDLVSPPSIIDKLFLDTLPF

[11] = target: Nuclear receptor subfamily 4 group A member 1 (Mus musculus) (UniProt P12813); experiment: Agonist activity at Nur77 in wild-type mouse C57BL/6 assessed as fructose-1,6-bisphosphatase mRNA at 50 mg/kg, ip within 30 mins by real-time PCR analysis relative to control; assay type: functional, organism-based; design: dose 50 mg/kg
Sequence of Nuclear receptor subfamily 4 group A member 1 (Mus musculus) (P12813 whole entry, the tested form may be a part): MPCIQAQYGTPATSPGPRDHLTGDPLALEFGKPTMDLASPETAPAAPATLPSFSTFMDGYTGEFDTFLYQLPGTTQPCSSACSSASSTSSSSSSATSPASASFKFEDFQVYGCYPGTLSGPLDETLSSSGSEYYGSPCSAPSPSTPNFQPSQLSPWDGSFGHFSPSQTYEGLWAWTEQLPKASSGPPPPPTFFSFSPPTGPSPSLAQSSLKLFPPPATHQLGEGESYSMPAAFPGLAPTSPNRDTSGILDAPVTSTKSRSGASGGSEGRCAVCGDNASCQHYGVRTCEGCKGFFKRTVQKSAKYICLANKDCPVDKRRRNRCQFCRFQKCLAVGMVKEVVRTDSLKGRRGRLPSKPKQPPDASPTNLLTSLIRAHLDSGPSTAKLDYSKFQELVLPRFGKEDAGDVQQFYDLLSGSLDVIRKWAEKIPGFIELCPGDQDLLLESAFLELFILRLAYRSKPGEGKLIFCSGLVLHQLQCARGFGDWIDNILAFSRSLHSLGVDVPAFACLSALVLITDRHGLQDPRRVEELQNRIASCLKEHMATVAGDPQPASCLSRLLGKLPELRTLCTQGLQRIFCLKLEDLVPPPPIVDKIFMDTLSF

[12] = target: Nuclear receptor subfamily 4 group A member 1 (Mus musculus) (UniProt P12813); experiment: Agonist activity at Nur77 in wild-type mouse C57BL/6 assessed as phosphofructokinase mRNA at 50 mg/kg, ip within 30 to 300 mins by real-time PCR analysis; assay type: functional, organism-based; design: dose 50 mg/kg
[13] = target: Nuclear receptor subfamily 4 group A member 1 (Mus musculus) (UniProt P12813); experiment: Agonist activity at Nur77 in wild-type mouse C57BL/6 assessed as pyruvate kinase mRNA at 50 mg/kg, ip within 30 mins by real-time PCR analysis; assay type: functional, organism-based; design: dose 50 mg/kg
[14] = target: Nuclear receptor subfamily 4 group A member 1 (Mus musculus) (UniProt P12813); experiment: Agonist activity at Nur77 in wild-type mouse C57BL/6 assessed as pyruvate kinase mRNA at 50 mg/kg, ip after 300 mins by real-time PCR analysis; assay type: functional, organism-based; design: dose 50 mg/kg
[15] = target: Nuclear receptor subfamily 4 group A member 1 (Mus musculus) (UniProt P12813); experiment: Agonist activity at Nur77 in Nr4a1 deficient mouse C57BL/6 assessed as glucose-6-phosphatase mRNA at 50 mg/kg, ip by real-time PCR analysis; assay type: functional, organism-based; design: dose 50 mg/kg
[16] = target: Nuclear receptor subfamily 4 group A member 1 (Mus musculus) (UniProt P12813); experiment: Agonist activity at Nur77 in Nr4a1 deficient mouse C57BL/6 assessed as fructose-1,6-bisphosphatase mRNA at 50 mg/kg, ip by real-time PCR analysis; assay type: functional, organism-based; design: dose 50 mg/kg
[17] = species on record: Mus musculus; experiment: Reduction in blood glucose level in insulin treated mouse C57BL/6 within 30 mins; assay type: functional
How it was run: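 C57BL/6 mice fasted 5 h with water, then injected intraperitoneally with insulin (0.5 U kg-1), alone or with compound at 50 mg kg-1. Tail-vein blood glucose was read by glucometer at 15–300 min after treatment. Means ± s.e.m.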

[18] = target: Nuclear receptor subfamily 4 group A member 1 (Mus musculus) (UniProt P12813); experiment: Agonist activity at Nur77 in insulin treated mouse C57BL/6 assessed as fructose-1,6-bisphosphatase mRNA after 60 mins by real-time PCR relative to control; assay type: functional
[19] = tested on: SW-620; experiment: Antiproliferative activity against human SW620 cells assessed as number of viable cells after 72 hrs by MTT assay; assay type: functional
How it was run: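 BGC-823 gastric and SW620 colon cancer cells incubated 72 h with various Csn-B concentrations; viable cells counted by MTT assay.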

[20] = tested on: NIH3T3; experiment: Antiproliferative activity against mouse NIH/3T3 cells assessed as number of viable cells after 72 hrs by MTT assay; assay type: functional, cell-based
[21] = tested on: L02; experiment: Antiproliferative activity against human HL7702 cells assessed as number of viable cells after 72 hrs by MTT assay; assay type: functional, cell-based
[22] = target: T1, Nuclear receptor subfamily 4immunitygroup A member 1; experiment: Agonist activity at nuclear orphan receptor Nur77 expressed in human BGC823 cells co-transfected with pLuc-3500 containing Nr4a1 promoter assessed as transcriptional activity; assay type: functional, cell-based; conditions: BGC-823
[23] = target: T1, Nuclear receptor subfamily 4immunitygroup A member 1; experiment: Induction of Nur77-SRC1 interaction in human 293T cells by GST-pull-down assay; assay type: cell-based
How it was run: (§1)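 293T cells transfected with Flag-SRC-1, -2 or -3 and treated at 10⁻⁶ M for 3 h. Lysates were incubated with GST-Nur77 or GST alone, and bound SRC was detected by pull-down against input levels.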

[24] = target: T1, Nuclear receptor subfamily 4immunitygroup A member 1; experiment: Induction of Nur77-SRC3 interaction in HEK293T cells by GST-pull-down assay; assay type: cell-based; conditions: HEK-293T; how it was run: as §1
[25] = tested on: BGC-823; experiment: Induction of SRC2 recruitment to NurRE in human BGC823 cells after 12 hrs by luciferase/beta-galactosidase reporter assay; assay type: functional, cell-based
How it was run: (§2)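 BGC-823 cells cotransfected with or without SRC-1, SRC-2 or SRC-3, plus NurRE-luciferase reporter and β-galactosidase, then treated for 12 h at a range of concentrations. Fold induction is each luciferase activity relative to non-SRC transfection at the same concentration.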

[26] = target: T1, Nuclear receptor subfamily 4immunitygroup A member 1; experiment: Induction of SRC1-enhanced Nur77 transactivational activity in human BGC823 cells after 12 hrs by luciferase/beta-galactosidase reporter assay; assay type: cell-based; conditions: BGC-823; how it was run: as §2
[27] = target: T1, Nuclear receptor subfamily 4immunitygroup A member 1; experiment: Agonist activity at Nur77 expressed in human gastric cancer BGC823 assessed as transactivation in presence of siRNA against Nur77; assay type: functional; conditions: Stomach
[28] = target: Nuclear receptor subfamily 4 group A member 1 (Mus musculus) (UniProt P12813); experiment: Agonist activity at Nur77 in Nr4A1 deficient mouse assessed as transcriptional activation of luciferase reporter gene relative to control; assay type: functional
[29] = target: Nuclear receptor subfamily 4 group A member 1 (Mus musculus) (UniProt P12813); experiment: Agonist activity at Nur77 in Nr4a1 deficient mouse transfected withGAL4-Y453A assessed as transcriptional activation of luciferase reporter gene; assay type: functional
How it was run: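 Nr4a1-/- mice (n = 5/group) given tail-vein GAL4-Nur77 or GAL4-Y453A with GAL4-luciferase reporter and β-galactosidase in in vivo transfection reagent; 5 h later DMSO or Csn-B 50 mg kg-1 ip; liver luciferase measured at 24 h.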

[30] = tested on: BGC-823; experiment: Antitumor activity against human BGC823 cells expressing si-Nur77 xenografted in athymic nude mouse BALB/c assessed as apoptotic cells by TUNEL assay; assay type: functional
How it was run: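 Tumors from the subcutaneous BGC-823 xenograft nude mice (wild-type, si-Nur77 or si-Ctrl cells; Csn-B 13 mg kg-1 ip twice weekly or DMSO for 4 weeks) were sectioned and apoptotic cells detected by TUNEL assay.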

[31] = target: Nuclear receptor subfamily 4 group A member 1 (Mus musculus) (UniProt P12813); experiment: Agonist activity at Nur77 in Nr4a1-/- mouse transfected withGAL4-Y453A assessed as transcriptional activation of luciferase reporter gene

T1 sequence (P22736 whole entry): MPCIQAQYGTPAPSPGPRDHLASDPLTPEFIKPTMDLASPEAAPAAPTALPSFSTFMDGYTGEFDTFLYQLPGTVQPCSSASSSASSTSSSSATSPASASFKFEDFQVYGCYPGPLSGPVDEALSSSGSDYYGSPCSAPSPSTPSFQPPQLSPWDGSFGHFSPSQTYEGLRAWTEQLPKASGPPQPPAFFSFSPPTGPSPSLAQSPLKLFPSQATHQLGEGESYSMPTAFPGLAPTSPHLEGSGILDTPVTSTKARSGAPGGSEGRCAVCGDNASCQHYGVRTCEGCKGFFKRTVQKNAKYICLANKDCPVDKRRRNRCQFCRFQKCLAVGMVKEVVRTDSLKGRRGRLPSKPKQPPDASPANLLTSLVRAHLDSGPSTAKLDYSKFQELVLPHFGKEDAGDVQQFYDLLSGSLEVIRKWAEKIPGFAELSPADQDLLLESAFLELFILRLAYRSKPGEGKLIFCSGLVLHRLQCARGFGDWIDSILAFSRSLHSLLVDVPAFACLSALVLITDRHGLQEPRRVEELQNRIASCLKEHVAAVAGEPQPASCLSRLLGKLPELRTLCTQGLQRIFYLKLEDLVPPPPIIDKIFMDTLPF

For `CCCCCCCC(=O)c1c(O)cc(O)cc1CC(=O)OCC` [CYTOSPORONE B], the Kd [1] was 740 nM, the Activity [2] was “Active” and the Activity [3] was “inactive”. The Activity [4] was “inactive”, the Activity [5] was “inactive” and the Activity [6] was “Active”. The Activity [7] was “Active”, the Activity [8] was “inactive” and the Activity [9] was “inactive”. For the same compound, the Activity [10] was “inactive”, the fold change (FC) [11] was 3 and the Activity [12] was “inactive”. The Activity [13] was “inactive”, the Activity [14] was “inactive” and the Activity [15] was “inactive”. For the same compound, the Activity [16] was “inactive”, the “fold change (FC)” value [17] was 3 and the fold change (FC) [18] was 3.05. For the same compound, the “inhibition (INH)” value [19] was over 70%, the inhibition [20] was “Active” and the inhibition [21] was “Active”. The Activity [22] was “Active”, the Activity [23] was “Active” and the Activity [24] was “inactive”. The Activity [25] was “Active”, the Activity [26] was “Dose-dependent effect” and the Activity [27] was “inactive”. For the same compound, the Activity [28] was “inactive”, the Activity [29] was “inactive” and the Activity [30] was “Active”. The Activity [31] was “Active”.
